Results: ChEMBL document CHEMBL4257580, “Tanshinone-IIA-Based Analogues of Imidazole Alkaloid Act as Potent Inhibitors To Block Breast Cancer Invasion and Metastasis in Vivo” (J Med Chem, 2018)

Experiments:
HeLa = assay: Antiproliferative activity against human HeLa cells after 72 hrs by MTT assay; format: functional, cell-based
Outline: (§1)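 A549, HeLa, HepG2 and normal liver L02 cells kept in DMEM with 10% FBS at 37 °C under 5% CO2. Plated at 5×10^3 cells/well for 24 h, then treated with graded concentrations for 72 h. Viability measured by MTT reduction (5 h), formazan dissolved in DMSO and read at 570 nm. Three repeats.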

HepG2 = assay: Antiproliferative activity against human HepG2 cells after 72 hrs by MTT assay; format: functional, cell-based; conditions: HepG2, 72 h; outline: as §1
A549 = assay: Antiproliferative activity against human A549 cells after 72 hrs by MTT assay; format: functional, cell-based; conditions: A549, 72 h; outline: as §1
MDA-MB-231 = assay: Antiproliferative activity against human MDA-MB-231 cells after 72 hrs by MTT assay; format: functional, cell-based; conditions: MDA-MB-231, 72 h
Outline: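 MDA-MB-231 cells grown in DMEM with 10% FBS and penicillin/streptomycin at 37 °C under 5% CO2. Seeded at 5×10^3 cells/well for 24 h, then exposed to compound across a concentration range for 72 h. MTT (5 mg/mL in PBS) added for 5 h, formazan dissolved in DMSO, absorbance read at 570 nm. Three repeats.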

L02 = assay: Antiproliferative activity against human L02 cells after 72 hrs by MTT assay; format: cell-based; conditions: L02, 72 h; outline: as §1

| Compound | IC50 (HeLa) [µM] | IC50 (HepG2) [µM] | IC50 (A549) [µM] | IC50 (MDA-MB-231) [µM] | IC50 (L02) [µM] |
| --- | --- | --- | --- | --- | --- |
| COc1cccc(-c2nc3c([nH]2)c2c4c(ccc2c2occ(C)c32)C(C)(C)CCC4)c1 | 67.8 | 28.4 | 40.1 | 52.3 | > 300 |
| Cc1coc2c1C(=O)C(=O)c1c-2ccc2c1CCCC2(C)C [TANSHINONE IIA] | 193 | 65.7 | 53.2 | 116 | 78.5 |
| Cc1coc2c3ccc4c(c3c3[nH]c(-c5ccccc5O)nc3c12)CCCC4(C)C | 84.3 | 26.3 | 4.9 | 20.2 | 51.9 |
| Cc1coc2c3ccc4c(c3c3[nH]c(-c5ccc([N+](=O)[O-])cc5)nc3c12)CCCC4(C)C | 157 | 31 | 24.9 | 30.7 | > 300 |
| Cc1coc2c3ccc4c(c3c3[nH]c(-c5ccccc5[N+](=O)[O-])nc3c12)CCCC4(C)C | 115 | 24.8 | 203 | 23.6 | > 300 |
| Cc1coc2c3ccc4c(c3c3[nH]c(-c5ccccc5C(F)(F)F)nc3c12)CCCC4(C)C | 61 | 38.4 | 25.6 | 23.8 | 93.9 |
| Cc1coc2c3ccc4c(c3c3[nH]c(-c5cccc(C(F)(F)F)c5)nc3c12)CCCC4(C)C | 68.8 | 43.8 | 31.4 | 52.7 | 54.5 |
| Cc1coc2c3ccc4c(c3c3[nH]c(-c5ccc(C(F)(F)F)cc5)nc3c12)CCCC4(C)C | 65.3 | 25.2 | 48.8 | 44.3 | 30.7 |
| COc1ccc(-c2nc3c([nH]2)c2c4c(ccc2c2occ(C)c32)C(C)(C)CCC4)cc1 | 62 | 13.9 | 35.3 | 21.1 | 84 |
| Cc1coc2c3ccc4c(c3c3[nH]c(-c5cccc([N+](=O)[O-])c5)nc3c12)CCCC4(C)C | > 300 | 33.9 | 63.7 | 48.8 | > 300 |
| Cc1coc2c3ccc4c(c3c3[nH]c(-c5cccc(O)c5)nc3c12)CCCC4(C)C | 52.6 | 37.1 | 18.4 | 25.5 | 32.9 |
| COc1cccc2c1C(=O)c1c(O)c3c(c(O)c1C2=O)C[C@@](O)(C(=O)CO)C[C@@H]3O[C@H]1C[C@H](N)[C@H](O)[C@H](C)O1 [DOXORUBICIN] | 8.66 | 4.3 | 3.4 | 8.53 | 3.6 |
| COc1ccccc1-c1nc2c([nH]1)c1c3c(ccc1c1occ(C)c21)C(C)(C)CCC3 | > 300 | 126 | 45.9 | 110 | 86.8 |
